Drawing on ChEMBL document CHEMBL1144659, “Structure-activity study of 2,3-benzodiazepin-4-ones noncompetitive AMPAR antagonists: identification of the 1-(4-amino-3-methylphenyl)-3,5-dihydro-7,8-ethylenedioxy-4H-2,3-benzodiazepin-4-one as neuroprotective agent” (Bioorg Med Chem, 2008), this text covers IC50, EC50 and Activity for 26 compounds.

Assay [1] in a line: Displacement of [3H]CP-526427 from AMPA receptor in Sprague-Dawley rat fore brain by radioligand binding assay. Summed up:
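Adult male Sprague-Dawley forebrain membranes at 0.5 mg protein/mL in 50 mM Tris·HCl pH 7.4. Compounds at various concentrations with 3 nM [3H]CP-526,427, 20 min at 30 °C. Filtration onto glass fiber filters, scintillation counting. Nonspecific binding taken with 10 µM unlabeled CP-526,427 or CP-465,022. Positive control was CP-465,022.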
A general note: Loss of bound radioactivity is the signal in a displacement assay; it reports binding, not function.

The nature of assay [2]: Antagonist activity at AMPA receptor in rat […] granule cells assessed as inhibition of kainate-induced calcium uptake after 30 mins. The class given is functional, cell-based. The following applies: 0.5 h. An outline of the steps: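 Primary rat cerebellar granule neurons, preincubated 30 min with compounds in BSS (pH 7.3), then exposed at room temperature to 100 µM kainate in BSS with 10 µM glycine, 0.5 mM dithiothreitol and 45Ca2+ for 10 min. Washed with ice-cold BSS containing 5 mM EGTA, lysed in 0.6% Triton X-100, radioactivity counted. IC50 representative of three experiments.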

The next assay deals with Neuron. Description: Inhibition of kainate-induced C57BL/6N mouse hippocampal neurons excitotoxicity after 48 hrs by MTT assay. The class given is functional, tissue-based. The following applies: Hippocampus. An outline of the steps:
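E13 C57BL/6N mouse hippocampal cultures were given 30 µM kainate with the test compound at graded concentrations, in medium without glutamate. Exposure was 48 h at 37 °C. Viability was measured by MTT conversion (absorbance 570 nm), relative to untreated cells. IC50 values are representative of three independent experiments.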
Background: Formazan colour is commonly taken as a measure of viable cells.

Assay [3] can be described thus: Excitotoxicity against C57BL/6N mouse hippocampal neurons after 48 hrs by MTT assay. The class given is tissue-based. The following applies: Neuron, Hippocampus. An outline of the steps: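 Primary hippocampal cultures from E13 C57BL/6N mouse embryos were grown on poly-L-lysine in Neurobasal/B27/BDNF medium. At 7 DIV they were exposed to kainate (5–500 µM) for 48 h at 37 °C, 5% CO2. Viability was read by MTT (4 h, absorbance 570 nm) as % of untreated cells. Five–six experiments, each in duplicate.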

Molecules are shown by their SMILES.

Regarding `CNC(=O)N1N=C(c2ccc(N)cc2)c2cc3c(cc2C(C)C1=O)OCO3` (stereo not drawn), the 50% inhibitory concentration (IC50) (as a rule, the concentration that inhibits the measured activity by half) in assay [1] was 4.01 µM; in assay [2], 15.8 µM. Take `Cc1cc(C2=NNC(=O)Cc3cc4c(cc32)OCCO4)ccc1N`: the results for the half-maximal inhibitory concentration (IC50) (in assay [1]; in assay [2]; in the assay with Neuron) were 1.84 µM, 6.4 µM and 1.6 µM, respectively. Consider `Cc1cc(C2=NNC(=O)Cc3cc4c(cc32)OCCO4)cc(C)c1N`, for which the IC50 in assay [1] and in assay [2] was greater than 100 µM in each case.

`COc1cc(C2=NNC(=O)Cc3cc4c(cc32)OCCO4)ccc1N`: the results for the IC50 in assay [1] and in assay [2] were 81.1 µM and 12 µM, respectively. Regarding `C=C(C)[C@H]1CN[C@H](C(=O)O)[C@H]1CC(=O)O` [KAINIC ACID], in assay [3], the EC50 – broadly, the concentration that produces a half-maximal response – was 17.3 µM.

Turning to `CCC1C(=O)NN=C(c2ccc(N)cc2)c2cc3c(cc21)OCO3` (stereo not drawn), the IC50 in assay [1] came out at 8.37 µM; in assay [2] it was 17.1 µM.

With `CCC1C(=O)NN=C(c2ccc(N)c(C)c2)c2cc3c(cc21)OCO3` (stereo not drawn), the IC50 was 15.6 µM in assay [1] and 4.34 µM in assay [2]. For the compound `CC1=NN=C(c2ccc(N)cc2)c2cc3c(cc2C1)OCO3` [GYKI-52466], the IC50 in assay [1] amounted to 12.6 µM; in assay [2] it was 22 µM; in the assay with Neuron, 10.8 µM. With `CC(=O)N1N=C(c2ccc(N)cc2)c2cc3c(cc2C[C@H]1C)OCO3`, the Activity result in the assay on Neuron is “Dose-dependent effect”.

In the assay on Neuron, `NS(=O)(=O)c1cccc2c1c([N+](=O)[O-])cc1nc(O)c(O)nc12` [NBQX] came in with an IC50 of 11.9 µM. Consider `Nc1ccc(C2=NNC(=O)Cc3cc4c(cc32)OCCO4)cc1`, for which the IC50 was determined as 9 µM in assay [1] and 2.9 µM in assay [2]. For `Cc1cc(C2=NNC(=O)C(C)c3cc4c(cc32)OCCO4)ccc1N` (stereo not drawn), the values for the IC50 in assay [1] and in assay [2] were 4.5 µM and 1.23 µM, respectively. `Nc1ccc(C2=NNC(=O)C(Cc3ccccc3)c3cc4c(cc32)OCO4)cc1` (stereo not drawn): in assay [1], the IC50 was greater than 100 µM. `CNC(=O)N1N=C(c2ccc(N)cc2)c2cc3c(cc2CC1=O)OCO3`: the figures for the IC50 in assay [1] and in assay [2] were 12 µM and 11 µM, respectively.

With `Nc1ccc(C2=NNC(=O)Cc3cc4c(cc32)OCCO4)cc1Cl`, the figures for the IC50 in assay [1] and in assay [2] were 2.05 µM and 2 µM, respectively.

Take `CC1C(=O)NN=C(c2ccc(N)c(Cl)c2)c2cc3c(cc21)OCO3` (stereo not drawn): the values for the 50% inhibitory concentration (IC50) in assay [1] and in assay [2] were 11.4 µM and 7 µM, respectively. Turning to `CNC(=O)N1N=C(c2ccc(N)cc2)c2cc3c(cc2C[C@H]1C)OCO3`, the Activity entry in the assay on Neuron is “Dose-dependent effect”. Consider `COc1cc(C2=NNC(=O)Cc3cc4c(cc32)OCO4)ccc1N`, for which the half-maximal inhibitory concentration (IC50) in assay [1] was greater than 100 µM; in assay [2] it was 31 µM. The matching figures for `Nc1ccc(C2=NNC(=O)Cc3cc4c(cc32)OCO4)cc1`: 32 µM and 12 µM. The matching figures for `CNC(=O)N1N=C(c2ccc(N)cc2)c2cc3c(cc2CC1=O)OCCO3`: 7.78 µM and 5.4 µM. On the same counts, the results for `CC1C(=O)NN=C(c2ccc(N)cc2)c2cc3c(cc21)OCO3` (stereo not drawn) are 12.9 µM and 12 µM. Take `CC1C(=O)NN=C(c2ccc(N)c(Cl)c2)c2cc3c(cc21)OCCO3` (stereo not drawn): the 50% inhibitory concentration (IC50) was found to be 21.6 µM in assay [1] and 18 µM in assay [2]. The matching figures for `Cc1cc(C2=NNC(=O)C(C)c3cc4c(cc32)OCO4)ccc1N` (stereo not drawn): 9.62 µM and 18.8 µM. On the same counts, the results for `Cc1cc(C2=NNC(=O)Cc3cc4c(cc32)OCO4)ccc1N` are 6.3 µM and 2.5 µM.

The compound `CC1C(=O)NN=C(c2ccc(N)cc2)c2cc3c(cc21)OCCO3` (stereo not drawn) yielded an IC50 in assay [1] of 6.96 µM. `Cc1cc(C2=NNC(=O)Cc3cc4c(cc32)OCO4)cc(C)c1N`: the IC50 in assay [1] and in assay [2] was greater than 100 µM each time.
